For experiment [1], the target named is Neuronal acetylcholine receptor; alpha4/beta2 (Rattus norvegicus, UniProt P09483+P12390). As to the kind of experiment: Displacement of [3H]-Epibatidine from alpha4beta2 nAChR in rat cerebral cortex membrane preincubated for 5 mins followed by [3H]-Epibatidine addition and measured after overnight incubation by liquid scintillation beta counter analysis. The experiment is classed as cell membranes. An outline of the steps: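 Membranes (rat cerebral cortex for α4β2; HEK cells stably transfected with human α3β4) were pre-exposed to rising compound concentrations for 5 min. Samples were filtered on PEI-soaked GFC filters and counted by β scintillation. Nonspecific binding was set with 100 nM epibatidine.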

The target in experiment [2] is T1, Neuronal acetylcholine receptor; alpha3/beta4 (Homo sapiens, UniProt P30926+P32297). The experiment in a line: Displacement of [3H]-epibatidine from human alpha3beta4 transfected in HEK293 cell membranes preincubated for 5 mins followed by [3H]-epibatidine addition and measured after overnight incubation by liquid scintillation beta counter analysis. Also noted: species or system Membrane. In short, it runs like this:
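Membranes (rat cerebral cortex for α4β2; HEK cells stably transfected with human α3β4) were pre-exposed to rising compound concentrations for 5 min. They were then incubated overnight at 4 °C with [3H]epibatidine (0.1 nM for α4β2, 0.25 nM for α3β4). Samples were filtered on PEI-soaked GFC filters and counted by β scintillation. Nonspecific binding was set with 100 nM epibatidine.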

Experiment [3] deals with Neuronal acetylcholine receptor subunit alpha-7 (Rattus norvegicus, UniProt Q05941). The experiment in a line: Displacement of [125I]alpha-bungarotoxin from alpha7nAChR in rat hippocampus membranes preincubated for 5 mins followed by [125I]alpha-bungarotoxin addition and measured after overnight incubation by liquid scintillation beta counter analysis. In kind it is cell membranes, Membrane.

Experiment [4] has as its target T1, Neuronal acetylcholine receptor; alpha3/beta4. As to the kind of experiment: Partial agonist activity at human alpha3beta4 transfected in rat GH4-C1 cells at holding potential of -70 mV by whole cell patch clamp electrophysiology method. The experiment is classed as cell-based. In short, it runs like this: (§1)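 GH4C1 cells were transiently transfected by magnetofection with 0.5 μg of each human subunit cDNA (wild-type or S108A α4β2; α3β4). Whole-cell currents were recorded in HEPES-buffered saline at pH 7.3, with CsCl/BAPTA pipettes and fast perfusion of agonist. Concentrations were applied sequentially, and peak currents were normalized to 100 μM ACh on the same cell. EC50, Imax and Hill coefficient came from a Hill-equation fit.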

Experiment [5] shares this target. The experiment in a line: Partial agonist activity at human alpha3beta4 transfected in rat GH4-C1 cells assessed as maximum response at holding potential of -70 mV by whole cell patch clamp electrophysiology method relative to ACh. In kind it is cell-based. In short, it runs like this:
as §1

In experiment [6] the target is T2, Neuronal acetylcholine receptor; alpha4/beta2 (Homo sapiens, UniProt P17787+P43681). As to the kind of experiment: Displacement of [3H]-epibatidine from wild type human alpha4beta2 nAChR transfected in human Hela cell membranes preincubated for 5 mins followed by [3H]-epibatidine addition and measured after overnight incubation by liquid scintillation beta counter analysis. In short, it runs like this:
(§2)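 HeLa cells were transiently transfected (JetPEI) with 7.5 μg each of α4 and β2 (wild-type or mutant) cDNA and harvested after 24 h. Membranes were pre-exposed to compounds for 5 min, then incubated overnight at 4 °C with 0.1 nM [3H]epibatidine, filtered and counted by β scintillation. Ki came from the Cheng–Prusoff equation, three independent experiments in duplicate.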

The target in experiment [7] is T2, Neuronal acetylcholine receptor; alpha4/beta2. The experiment in a line: Partial agonist activity at human alpha4beta2 transfected in rat GH4-C1 cells assessed as maximum response at holding potential of -70 mV by whole cell patch clamp electrophysiology method relative to ACh. The experiment is classed as cell-based. An outline of the steps: as §1
Experiment [8] is described as follows: Selectivity index, ratio of Ki for displacement of [3H]-Epibatidine from wild type human alpha4beta2 nAChR transfected in Hela cell membrane to Ki for displacement of [3H]-Epibatidine from human alpha4beta2 nAChR S108A mutant transfected in Hela cell membrane. The experiment is classed as cell membranes. An outline of the steps:
as §2

Experiment [9] deals with T2, Neuronal acetylcholine receptor; alpha4/beta2. The experiment in a line: Partial agonist activity at human alpha4beta2 transfected in rat GH4-C1 cells at holding potential of -70 mV by whole cell patch clamp electrophysiology method. The experiment is classed as cell-based. In short, it runs like this: as §1
Experiment [10] can be described thus: Displacement of [3H]-epibatidine from human alpha4beta2 nAChR S108A mutant transfected in human Hela cell membranes preincubated for 5 mins followed by [3H]-Epibatidine addition and measured after overnight incubation by liquid scintillation beta counter analysis. An outline of the steps:
as §2

Experiment [11] addresses T1, Neuronal acetylcholine receptor; alpha3/beta4. As to the kind of experiment: Antagonist activity at human alpha3beta4 transfected in rat GH4-C1 cells assessed as inhibition of ACh-induced response at holding potential of -70 mV by whole cell patch clamp electrophysiology method. The experiment is classed as cell-based.
Experiment [12] is described as follows: Agonist activity at human alpha4beta2 S108A mutant transfected in rat GH4-C1 cells at holding potential of -70 mV by whole cell patch clamp electrophysiology method. In kind it is cell-based. In short, it runs like this:
as §1

The test system of the next experiment is GH4-C1. The experiment in a line: Agonist activity at human alpha4beta2 S108A mutant transfected in rat GH4-C1 cells assessed as maximum response at holding potential of -70 mV by whole cell patch clamp electrophysiology method relative to ACh. The experiment is classed as cell-based. An outline of the steps: as §1
Experiment [13] concerns the target T2, Neuronal acetylcholine receptor; alpha4/beta2. As to the kind of experiment: Partial agonist activity at wild type human alpha4beta2 transfected in rat GH4-C1 cells assessed as maximum response at holding potential of -70 mV by whole cell patch clamp electrophysiology method relative to ACh. In kind it is cell-based. An outline of the steps: as §1
The target is the same in experiment [14]. The experiment in a line: Agonist activity at wild type human alpha4beta2 transfected in rat GH4-C1 cells at holding potential of -70 mV by whole cell patch clamp electrophysiology method. The experiment is classed as cell-based. An outline of the steps: as §1

T2 sequence (P17787 whole entry): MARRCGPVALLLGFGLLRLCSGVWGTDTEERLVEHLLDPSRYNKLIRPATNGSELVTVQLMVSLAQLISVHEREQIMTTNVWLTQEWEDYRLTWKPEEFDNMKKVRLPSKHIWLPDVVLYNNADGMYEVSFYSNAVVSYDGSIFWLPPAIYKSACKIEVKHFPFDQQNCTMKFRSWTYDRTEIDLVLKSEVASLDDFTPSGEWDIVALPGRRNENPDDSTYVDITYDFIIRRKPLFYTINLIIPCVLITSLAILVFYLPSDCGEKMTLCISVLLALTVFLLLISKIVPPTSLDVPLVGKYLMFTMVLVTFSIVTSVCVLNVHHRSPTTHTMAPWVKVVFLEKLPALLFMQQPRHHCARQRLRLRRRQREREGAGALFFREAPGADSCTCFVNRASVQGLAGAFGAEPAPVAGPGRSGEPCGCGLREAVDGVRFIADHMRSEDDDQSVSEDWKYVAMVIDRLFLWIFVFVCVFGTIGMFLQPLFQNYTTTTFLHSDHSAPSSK
T2 sequence (P43681 whole entry): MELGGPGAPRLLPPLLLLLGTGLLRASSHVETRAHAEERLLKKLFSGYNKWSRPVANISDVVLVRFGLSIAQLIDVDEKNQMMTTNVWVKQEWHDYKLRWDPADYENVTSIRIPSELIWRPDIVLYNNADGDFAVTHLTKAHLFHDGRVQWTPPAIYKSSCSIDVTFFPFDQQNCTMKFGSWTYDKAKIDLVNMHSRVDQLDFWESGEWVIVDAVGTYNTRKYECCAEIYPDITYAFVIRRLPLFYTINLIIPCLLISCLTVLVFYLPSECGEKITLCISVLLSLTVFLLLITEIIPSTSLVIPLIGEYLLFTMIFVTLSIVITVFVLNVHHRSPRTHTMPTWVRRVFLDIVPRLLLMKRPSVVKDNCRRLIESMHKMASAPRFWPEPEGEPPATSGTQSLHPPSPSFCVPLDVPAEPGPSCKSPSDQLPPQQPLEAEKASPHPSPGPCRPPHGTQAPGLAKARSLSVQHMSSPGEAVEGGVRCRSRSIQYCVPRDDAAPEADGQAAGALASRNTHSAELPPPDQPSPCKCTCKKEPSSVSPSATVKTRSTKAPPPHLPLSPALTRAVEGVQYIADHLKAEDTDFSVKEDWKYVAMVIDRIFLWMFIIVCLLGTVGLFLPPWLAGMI
Chain of Neuronal acetylcholine receptor; alpha4/beta2 (Rattus norvegicus, UniProt P09483+P12390) (P09483 whole entry): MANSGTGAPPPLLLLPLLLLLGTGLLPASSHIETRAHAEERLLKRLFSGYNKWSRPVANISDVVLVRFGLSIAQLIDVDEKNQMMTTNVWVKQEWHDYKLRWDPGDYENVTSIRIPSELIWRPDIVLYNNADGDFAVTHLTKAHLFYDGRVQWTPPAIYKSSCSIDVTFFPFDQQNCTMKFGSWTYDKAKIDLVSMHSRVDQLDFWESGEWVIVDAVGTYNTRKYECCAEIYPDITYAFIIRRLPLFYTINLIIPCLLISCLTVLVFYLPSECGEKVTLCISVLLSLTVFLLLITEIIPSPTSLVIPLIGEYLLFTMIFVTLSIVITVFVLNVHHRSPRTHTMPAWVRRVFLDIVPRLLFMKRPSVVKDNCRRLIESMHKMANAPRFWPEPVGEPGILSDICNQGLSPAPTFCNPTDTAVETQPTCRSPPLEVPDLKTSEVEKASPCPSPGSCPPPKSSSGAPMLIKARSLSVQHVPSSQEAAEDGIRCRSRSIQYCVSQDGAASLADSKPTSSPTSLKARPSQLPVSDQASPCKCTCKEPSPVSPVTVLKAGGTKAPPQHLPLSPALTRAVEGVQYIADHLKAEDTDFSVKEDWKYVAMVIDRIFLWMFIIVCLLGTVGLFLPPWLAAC
Chain of Neuronal acetylcholine receptor; alpha4/beta2 (Rattus norvegicus, UniProt P09483+P12390) (P12390 whole entry): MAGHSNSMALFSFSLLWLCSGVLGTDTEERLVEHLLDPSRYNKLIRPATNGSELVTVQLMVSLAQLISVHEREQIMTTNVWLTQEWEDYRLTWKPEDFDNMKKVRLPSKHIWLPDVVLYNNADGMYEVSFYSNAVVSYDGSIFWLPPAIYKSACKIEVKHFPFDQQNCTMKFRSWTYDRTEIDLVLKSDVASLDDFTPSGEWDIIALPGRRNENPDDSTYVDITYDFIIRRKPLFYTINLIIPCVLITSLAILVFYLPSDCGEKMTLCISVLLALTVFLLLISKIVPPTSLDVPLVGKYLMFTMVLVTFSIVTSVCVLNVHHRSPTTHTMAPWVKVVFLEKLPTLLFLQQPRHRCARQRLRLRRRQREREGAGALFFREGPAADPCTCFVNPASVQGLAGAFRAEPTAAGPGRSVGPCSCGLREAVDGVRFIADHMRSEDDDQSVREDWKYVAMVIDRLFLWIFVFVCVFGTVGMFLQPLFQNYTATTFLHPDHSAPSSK
Chain of Neuronal acetylcholine receptor subunit alpha-7 (Q05941 whole entry): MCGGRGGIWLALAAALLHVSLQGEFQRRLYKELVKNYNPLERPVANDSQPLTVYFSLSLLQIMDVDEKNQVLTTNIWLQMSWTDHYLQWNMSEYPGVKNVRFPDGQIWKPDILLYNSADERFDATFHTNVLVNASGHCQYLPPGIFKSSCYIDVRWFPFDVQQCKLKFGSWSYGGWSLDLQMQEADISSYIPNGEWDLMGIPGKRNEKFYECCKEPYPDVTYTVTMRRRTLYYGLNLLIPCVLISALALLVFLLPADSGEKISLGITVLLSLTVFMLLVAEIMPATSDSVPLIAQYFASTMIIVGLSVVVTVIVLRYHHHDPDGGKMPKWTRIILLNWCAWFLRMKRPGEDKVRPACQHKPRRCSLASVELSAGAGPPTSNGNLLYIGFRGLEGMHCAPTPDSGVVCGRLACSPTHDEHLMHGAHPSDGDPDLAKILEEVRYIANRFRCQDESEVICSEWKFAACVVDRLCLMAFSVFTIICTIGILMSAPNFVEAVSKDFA
T1 sequence (P30926 whole entry): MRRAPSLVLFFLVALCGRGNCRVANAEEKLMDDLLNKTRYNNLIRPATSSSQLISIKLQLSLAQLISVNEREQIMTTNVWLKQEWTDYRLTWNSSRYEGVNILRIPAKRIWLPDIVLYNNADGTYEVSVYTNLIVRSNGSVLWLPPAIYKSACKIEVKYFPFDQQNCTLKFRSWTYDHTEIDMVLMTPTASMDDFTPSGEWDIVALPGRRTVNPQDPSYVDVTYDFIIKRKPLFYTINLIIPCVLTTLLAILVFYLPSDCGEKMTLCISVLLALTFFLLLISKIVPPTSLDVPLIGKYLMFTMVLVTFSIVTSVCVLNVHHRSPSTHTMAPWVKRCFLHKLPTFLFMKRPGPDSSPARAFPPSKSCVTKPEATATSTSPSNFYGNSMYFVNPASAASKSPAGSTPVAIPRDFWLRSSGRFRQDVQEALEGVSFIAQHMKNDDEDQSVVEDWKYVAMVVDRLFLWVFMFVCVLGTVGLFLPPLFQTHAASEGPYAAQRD
T1 sequence (P32297 whole entry): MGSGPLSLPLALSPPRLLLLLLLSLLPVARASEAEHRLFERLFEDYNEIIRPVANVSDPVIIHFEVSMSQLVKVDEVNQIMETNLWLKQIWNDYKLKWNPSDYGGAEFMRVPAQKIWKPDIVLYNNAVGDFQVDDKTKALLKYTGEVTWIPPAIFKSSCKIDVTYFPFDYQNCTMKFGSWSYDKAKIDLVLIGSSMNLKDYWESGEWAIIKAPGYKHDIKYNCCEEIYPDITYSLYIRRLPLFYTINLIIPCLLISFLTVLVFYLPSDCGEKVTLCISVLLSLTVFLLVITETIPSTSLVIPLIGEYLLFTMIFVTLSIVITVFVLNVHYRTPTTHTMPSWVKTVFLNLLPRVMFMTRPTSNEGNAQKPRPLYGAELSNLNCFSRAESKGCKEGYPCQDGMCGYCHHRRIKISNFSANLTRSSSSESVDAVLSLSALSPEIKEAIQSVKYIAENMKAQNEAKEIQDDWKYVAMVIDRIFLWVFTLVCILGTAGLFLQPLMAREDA

Turning to `CN1CCC[C@H]1[C@H]1COc2cc(-c3ccccc3)ccc2O1`, the inhibitory constant (Ki) in experiment [1] came out at 92 µM; in [2], 5.8 µM; in [3], 2.1 µM.
Regarding `CN1CCC[C@H]1[C@@H]1COc2cc(N)ccc2O1`, the Ki is 86 µM in experiment [1] and 3.5 µM in [2].
Turning to `CN1CCC[C@H]1[C@@H]1COc2ccc([N+](=O)[O-])cc2O1`, the figures for the Ki in experiment [1], in experiment [2] and in experiment [3] were 14 µM, 4.5 µM and 10.4 µM, respectively.
Take `CN(C)c1ccc2c(c1)O[C@H]([C@@H]1CCCN1C)CO2`: the results for the Ki in [1] and in [2] were 147 µM and 2.2 µM, respectively.
Turning to `CN1CCC[C@H]1[C@@H]1COc2cc(-c3ccccc3)ccc2O1`, the Ki is 59 µM in experiment [1], 5.4 µM in experiment [2] and 8.1 µM in experiment [3].
As to `CN1CCC[C@H]1[C@@H]1COc2ccc(N)cc2O1`, the EC50 worked out at 19 µM in [4] and 14 µM in [9]. Besides, the Ki in experiment [1] was 0.022 µM; in [2] it was 0.019 µM; in [3], 2.6 µM; in experiment [6], 0.046 µM; in experiment [10], 0.006 µM. For the same compound, the Imax in experiment [5] is 24%; in experiment [7] it was 36%. In addition, the Ratio Ki in experiment [8] stood at 7.7.
`CN1CCC[C@H]1[C@H]1COc2ccc(N)cc2O1`: the Ki in [1] was determined as 0.14 µM; in experiment [2] it was 0.18 µM; in experiment [3] it was 19.1 µM.
The corresponding values for `CN1CCC[C@H]1[C@@H]1COc2c(N)cccc2O1` are 7.1 µM, 3.9 µM and 109 µM.
For the compound `CC(=O)Nc1ccc2c(c1)O[C@@H]([C@@H]1CCCN1C)CO2`, the inhibition constant (Ki) in [1] stood at 46 µM; in experiment [2], 8.7 µM.
On to `CN1CCC[C@H]1[C@H]1COc2c(cccc2[N+](=O)[O-])O1`, for which the Ki in experiment [1] was found to be 0.335 µM; in [2], 6.7 µM.
The corresponding values for `CN1CCC[C@H]1[C@H]1COc2c(O)cccc2O1` are 1.7 µM and > 100 µM.
The matching figures for `CN1CCC[C@H]1[C@@H]1COc2c(cccc2[N+](=O)[O-])O1`: 12.2 µM and 1.1 µM.
On to `CN1CCC[C@H]1[C@H]1COc2cc([N+](=O)[O-])ccc2O1`, for which the Ki in experiment [1] was > 100 µM; in experiment [2] it was 4.8 µM; in experiment [3], 13.5 µM.
The corresponding values for `CN1CCC[C@H]1[C@@H]1COc2c(cccc2-c2ccccc2)O1` are 0.64 µM, 2.7 µM and 45.5 µM.
The matching figures for `CN1CCC[C@H]1[C@H]1COc2c(cccc2-c2ccccc2)O1`: 7.3 µM, 5.3 µM and 50 µM.
In the case of `CN1CCC[C@H]1[C@@H]1COc2cc([N+](=O)[O-])ccc2O1`, the results for the Ki in experiment [1], in [2] and in experiment [3] were 46 µM, 15 µM and 31.5 µM, respectively.
The matching figures for `CN(C)c1ccc2c(c1)O[C@@H]([C@@H]1CCCN1C)CO2`: 49 µM, 25 µM and > 10 µM.
As for `CN1CCC[C@H]1[C@H]1COc2c(N)cccc2O1`, the EC50 in experiment [4] worked out at 8.7 µM; in [12] it was 2.4 µM; in experiment [9], 0.005 µM; in experiment [14] it was 2.4 µM. In experiment [11], the IC50 was 54.6 µM. The Imax in the experiment on GH4-C1 worked out at 31%; in experiment [5], 38.2%; in experiment [13] it was 31%; in experiment [7], 21.8%. Moreover, the Ki amounted to 0.131 µM in [1]; 13 µM in experiment [2]; 44.5 µM in experiment [3]; 0.373 µM in experiment [6]; 0.156 µM in experiment [10]. Besides, the Ratio Ki in experiment [8] was determined as 2.4.
As to `CN1CCC[C@H]1[C@@H]1COc2ncccc2O1`, the EC50 in experiment [12] and in experiment [14] was 2.6 µM throughout. For the same compound, the Imax with GH4-C1 stood at 26%; in experiment [13] it was 26%; in experiment [7] it was 24.2%. In addition, the Ki in experiment [1] was found to be 0.41 µM; in experiment [3], 89 µM; in [6] it was 0.114 µM; in experiment [10] it was 0.265 µM. For the same compound, in experiment [8], the Ratio Ki was determined as 0.43.
Turning to `CN1CCC[C@H]1[C@@H]1COc2c(O)cccc2O1`, the figures for the Ki in experiment [1] and in [2] were 0.55 µM and 3.9 µM, respectively.
Turning to `CC(=O)Nc1ccc2c(c1)O[C@H]([C@@H]1CCCN1C)CO2`, the Ki in [1] was 6.5 µM; in experiment [2], 1.9 µM; in [3] it was > 10 µM.
`CN1CCC[C@H]1[C@H]1COc2cc(N)ccc2O1`: the results for the Ki in [1], in experiment [2] and in experiment [3] were 74 µM, 8.6 µM and > 10 µM, respectively.
Regarding `CN1CCC[C@H]1[C@@H]1COc2ccc(O)cc2O1`, the EC50 in experiment [12] and in experiment [14] was 3.8 µM throughout. In the experiment with GH4-C1, the Imax is 29%. The Ki in experiment [6] was 0.0067 µM; in experiment [10], 0.0012 µM. In addition, the Ratio Ki in experiment [8] was determined as 5.6.
Regarding `CN1CCC[C@H]1[C@@H]1COc2ccccc2O1`, the Ki in experiment [6] is 1.17 µM; in experiment [10] it was 0.912 µM. Moreover, the Ratio Ki in [8] amounted to 1.29.
Take `CN1CCC[C@H]1[C@H]1COc2ccc(O)cc2O1`: affinity in experiment [2] was put at a Ki of 0.7 µM.
In the case of `CN1CCC[C@H]1[C@H]1COc2cc(O)ccc2O1`, the Ki in experiment [1] came out at 71 µM; in experiment [2], 6 µM; in experiment [3], 10.5 µM.
As for `CN1CCC[C@H]1[C@@H]1COc2cc(O)ccc2O1`, the Ki in experiment [1] is 50 µM; in experiment [2] it was 1.9 µM; in [3] it was 26.8 µM.
The corresponding values for `CN1CCC[C@H]1[C@H]1COc2ccc([N+](=O)[O-])cc2O1` are 33 µM, 2.1 µM and 42.2 µM.
